From ChEMBL document CHEMBL4251662, “Alkyl indole-based cannabinoid type 2 receptor tools: Exploration of linker and fluorophore attachment” (Eur J Med Chem, 2018)
pEC50, pIC50, pKi: −log10 of the molar value. Active and inactive are the calls of the source. The rule behind the calls is not given here.

Legend:
Cannabinoid receptor 1 [1] = target: T1, Cannabinoid receptor 1 (Homo sapiens, UniProt P21554); test: Displacement of [3H]CP55,940 from N-terminal HA-tagged human CB1 receptor expressed in HEK293 cell membranes at 10 uM after 1 hr by microbeta scintillation counting method relative to control
Method in brief: (§1)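 Single-point competition screen against [3H]CP55,940 in HEK293 cells over-expressing 3HA-tagged hCB2 or hCB1. Compounds giving more than 50% displacement went on to full concentration-response curves.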

[2] = target: Interleukin-17A (Homo sapiens) (UniProt Q16552); test: Inhibition of IL-17 (unknown origin) assessed as disruption of IL-17 protein-protein interaction
[3] = target: Potassium voltage-gated channel subfamily KQT member 2 (Homo sapiens) (UniProt O43526); test: Agonist activity at KCNQ2 (unknown origin)
[4] = target: T2, Free fatty acid receptor 4 (Homo sapiens) (UniProt Q5NUL3); test: Agonist activity at GPR120 (unknown origin); type: functional
T2 sequence (whole entry): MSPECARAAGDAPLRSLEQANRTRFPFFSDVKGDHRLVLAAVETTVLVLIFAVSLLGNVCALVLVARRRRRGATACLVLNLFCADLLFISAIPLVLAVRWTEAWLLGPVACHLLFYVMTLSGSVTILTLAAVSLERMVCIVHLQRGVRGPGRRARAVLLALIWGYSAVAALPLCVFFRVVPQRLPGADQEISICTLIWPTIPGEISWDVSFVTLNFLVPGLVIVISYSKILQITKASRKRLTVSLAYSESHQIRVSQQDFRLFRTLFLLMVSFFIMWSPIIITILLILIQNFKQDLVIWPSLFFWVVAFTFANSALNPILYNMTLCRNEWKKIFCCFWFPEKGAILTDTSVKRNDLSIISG

HEK293 [5] = test: Effect on forskolin-stimulated cAMP level in HEK293 cells at 10 uM by BRET assay relative to control; type: ADME, cell-based; settings: human, hek293, 10 µM
Method in brief: (§2)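 Wild-type HEK293 cells lacking transfected receptor, tested at 10 µM and 1 µM. Forskolin-stimulated cAMP measured by BRET as a check that responses are receptor-mediated.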

[6] = target: T3, Potassium voltage-gated channel subfamily KQT member 3 (Homo sapiens) (UniProt O43525); test: Agonist activity at KCNQ3 (unknown origin)
T3 sequence (whole entry): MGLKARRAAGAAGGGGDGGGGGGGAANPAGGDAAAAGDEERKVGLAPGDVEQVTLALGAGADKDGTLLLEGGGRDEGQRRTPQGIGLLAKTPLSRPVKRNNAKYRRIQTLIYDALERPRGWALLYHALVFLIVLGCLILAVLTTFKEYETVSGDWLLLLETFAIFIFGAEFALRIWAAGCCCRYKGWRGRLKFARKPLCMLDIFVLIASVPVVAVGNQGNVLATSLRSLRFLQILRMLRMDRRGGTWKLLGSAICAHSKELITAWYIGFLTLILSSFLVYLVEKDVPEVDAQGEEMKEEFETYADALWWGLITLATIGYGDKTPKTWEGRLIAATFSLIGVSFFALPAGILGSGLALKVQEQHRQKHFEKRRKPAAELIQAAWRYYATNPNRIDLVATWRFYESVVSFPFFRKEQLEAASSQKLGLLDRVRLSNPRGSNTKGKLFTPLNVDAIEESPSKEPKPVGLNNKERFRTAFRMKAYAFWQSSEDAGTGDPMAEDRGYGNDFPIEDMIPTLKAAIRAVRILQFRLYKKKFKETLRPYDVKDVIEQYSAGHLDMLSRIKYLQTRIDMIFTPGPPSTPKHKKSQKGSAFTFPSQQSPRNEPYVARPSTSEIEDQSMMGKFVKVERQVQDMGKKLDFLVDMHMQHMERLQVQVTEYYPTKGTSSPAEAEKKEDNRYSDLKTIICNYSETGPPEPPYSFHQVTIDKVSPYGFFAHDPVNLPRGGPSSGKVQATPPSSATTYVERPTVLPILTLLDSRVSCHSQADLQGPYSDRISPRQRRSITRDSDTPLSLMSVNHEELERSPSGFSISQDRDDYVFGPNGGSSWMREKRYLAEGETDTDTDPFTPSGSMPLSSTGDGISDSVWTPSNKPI

Cannabinoid receptor 1 [7] = target: T1, Cannabinoid receptor 1; test: Activity at N-terminal HA-tagged human CB1 receptor expressed in HEK293 cells transfected with YFP-Epac-RLuc assessed as effect on forskolin-stimulated cAMP level by BRET assay relative to control; type: functional, cell-based
Method in brief: (§3)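 BRET cAMP biosensor read-out in HEK293 cells expressing HA-tagged human CB1 or CB2, with forskolin stimulation (5 µM). Concentration-response curves; area-under-curve values normalised to forskolin alone = 100% and basal = 0%. EC50 taken for agonists and IC50 for inverse agonists. Mean of at least three independent experiments, each point in duplicate.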

Cannabinoid receptor 2 [8] = target: T4, Cannabinoid receptor 2 (Homo sapiens, UniProt P34972); test: Displacement of [3H]CP55,940 from N-terminal HA-tagged human CB2 receptor expressed in HEK293 cell membranes after 1 hr by microbeta scintillation counting method; settings: read-out: Ki
Cannabinoid receptor 2 [9] = target: T4, Cannabinoid receptor 2; test: Displacement of [3H]CP55,940 from N-terminal HA-tagged human CB2 receptor expressed in HEK293 cell membranes at 10 uM after 1 hr by microbeta scintillation counting method relative to control; method in brief: as §1
Cannabinoid receptor 2 [10] = target: T4, Cannabinoid receptor 2; test: Activity at N-terminal HA-tagged human CB2 receptor expressed in HEK293 cells transfected with YFP-Epac-RLuc assessed as effect on forskolin-stimulated cAMP level by BRET assay; type: functional, cell-based; method in brief: as §3
Cannabinoid receptor 1 [11] = target: T1, Cannabinoid receptor 1; test: Activity at N-terminal HA-tagged human CB1 receptor expressed in HEK293 cells transfected with YFP-Epac-RLuc assessed as effect on forskolin-stimulated cAMP level by BRET assay; type: functional, cell-based; method in brief: as §3
[12] = target: T5, Nicotinamide N-methyltransferase (Homo sapiens) (UniProt P40261); test: Inhibition of NNMT (unknown origin)
T5 sequence (whole entry): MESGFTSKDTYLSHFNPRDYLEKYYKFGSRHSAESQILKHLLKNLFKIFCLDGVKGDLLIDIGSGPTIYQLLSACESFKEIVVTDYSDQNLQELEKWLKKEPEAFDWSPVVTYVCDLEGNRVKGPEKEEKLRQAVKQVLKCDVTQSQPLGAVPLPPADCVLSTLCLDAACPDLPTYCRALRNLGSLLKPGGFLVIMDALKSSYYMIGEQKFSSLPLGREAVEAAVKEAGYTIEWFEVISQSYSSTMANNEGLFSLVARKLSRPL

Cannabinoid receptor 2 [13] = target: T4, Cannabinoid receptor 2; test: Activity at N-terminal HA-tagged human CB2 receptor expressed in HEK293 cells transfected with YFP-Epac-RLuc assessed as effect on forskolin-stimulated cAMP level by BRET assay relative to control; type: functional, cell-based; method in brief: as §3
[14] = target: Proprotein convertase subtilisin/kexin type 9 (Homo sapiens) (UniProt Q8NBP7); test: Inhibition of PCSK9 (unknown origin)
Cannabinoid receptor 1 [15] = target: T1, Cannabinoid receptor 1; test: Displacement of [3H]CP55,940 from N-terminal HA-tagged human CB1 receptor expressed in HEK293 cell membranes after 1 hr by microbeta scintillation counting method; settings: read-out: Ki
Leishmania donovani = test: Growth inhibition of Leishmania donovani; type: functional, organism-based
HEK293 [16] = test: Effect on forskolin-stimulated cAMP level in HEK293 cells at 1 uM by BRET assay relative to control; type: ADME, cell-based; settings: human, hek293, 1 µM; method in brief: as §2
Cannabinoid receptor 2 [17] = target: T4, Cannabinoid receptor 2; test: Agonist activity at N-terminal HA-tagged human CB2 receptor expressed in HEK293 cells transfected with YFP-Epac-RLuc assessed as decrease in forskolin-stimulated cAMP level by BRET assay; type: functional, cell-based; method in brief: as §3
Cannabinoid receptor 1 [18] = target: T1, Cannabinoid receptor 1; test: Agonist activity at N-terminal HA-tagged human CB1 receptor expressed in HEK293 cells transfected with YFP-Epac-RLuc assessed as decrease in forskolin-stimulated cAMP level by BRET assay relative to control; type: functional, cell-based; method in brief: as §3
Cannabinoid receptor 2 [19] = target: T4, Cannabinoid receptor 2; test: Agonist activity at N-terminal HA-tagged human CB2 receptor expressed in HEK293 cells transfected with YFP-Epac-RLuc assessed as decrease in forskolin-stimulated cAMP level by BRET assay relative to control; type: functional, cell-based; method in brief: as §3
Cannabinoid receptor 1 [20] = target: T1, Cannabinoid receptor 1; test: Agonist activity at N-terminal HA-tagged human CB1 receptor expressed in HEK293 cells transfected with YFP-Epac-RLuc assessed as decrease in forskolin-stimulated cAMP level by BRET assay; type: functional, cell-based; method in brief: as §3
Cannabinoid receptor 1 [21] = target: T1, Cannabinoid receptor 1; test: Agonist activity at N-terminal HA-tagged human CB1 receptor expressed in HEK293 cells transfected with YFP-Epac-RLuc assessed as decrease in forskolin-stimulated cAMP level at 10 uM by BRET assay; type: functional, cell-based
Method in brief: (§4)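 Single-concentration screen at 10 µM in CB receptor-expressing HEK293 cells, run with and without CP55,940 as reference agonist. Forskolin-stimulated cAMP read by BRET biosensor. A fall in cAMP is scored as agonism and a rise as inverse agonism.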

Cannabinoid receptor 2 [22] = target: T4, Cannabinoid receptor 2; test: Agonist activity at N-terminal HA-tagged human CB2 receptor expressed in HEK293 cells transfected with YFP-Epac-RLuc assessed as decrease in forskolin-stimulated cAMP level at 10 uM by BRET assay; type: functional, cell-based; method in brief: as §4
Cannabinoid receptor 2 [23] = target: T4, Cannabinoid receptor 2; test: Inverse agonist activity at N-terminal HA-tagged human CB2 receptor expressed in HEK293 cells transfected with YFP-Epac-RLuc assessed as increase in forskolin-stimulated cAMP level by BRET assay relative to control; type: functional, cell-based; method in brief: as §3
Cannabinoid receptor 2 [24] = target: T4, Cannabinoid receptor 2; test: Inverse agonist activity at N-terminal HA-tagged human CB2 receptor expressed in HEK293 cells transfected with YFP-Epac-RLuc assessed as increase in forskolin-stimulated cAMP level by BRET assay; type: functional, cell-based; method in brief: as §3
Cannabinoid receptor 2 [25] = target: T4, Cannabinoid receptor 2; test: Inverse agonist activity at N-terminal HA-tagged human CB2 receptor expressed in HEK293 cells transfected with YFP-Epac-RLuc assessed as increase in forskolin-stimulated cAMP level at 10 uM by BRET assay; type: functional, cell-based

Potassium voltage-gated channel subfamily KQT member 2 (Homo sapiens), sequence (O43526 whole entry): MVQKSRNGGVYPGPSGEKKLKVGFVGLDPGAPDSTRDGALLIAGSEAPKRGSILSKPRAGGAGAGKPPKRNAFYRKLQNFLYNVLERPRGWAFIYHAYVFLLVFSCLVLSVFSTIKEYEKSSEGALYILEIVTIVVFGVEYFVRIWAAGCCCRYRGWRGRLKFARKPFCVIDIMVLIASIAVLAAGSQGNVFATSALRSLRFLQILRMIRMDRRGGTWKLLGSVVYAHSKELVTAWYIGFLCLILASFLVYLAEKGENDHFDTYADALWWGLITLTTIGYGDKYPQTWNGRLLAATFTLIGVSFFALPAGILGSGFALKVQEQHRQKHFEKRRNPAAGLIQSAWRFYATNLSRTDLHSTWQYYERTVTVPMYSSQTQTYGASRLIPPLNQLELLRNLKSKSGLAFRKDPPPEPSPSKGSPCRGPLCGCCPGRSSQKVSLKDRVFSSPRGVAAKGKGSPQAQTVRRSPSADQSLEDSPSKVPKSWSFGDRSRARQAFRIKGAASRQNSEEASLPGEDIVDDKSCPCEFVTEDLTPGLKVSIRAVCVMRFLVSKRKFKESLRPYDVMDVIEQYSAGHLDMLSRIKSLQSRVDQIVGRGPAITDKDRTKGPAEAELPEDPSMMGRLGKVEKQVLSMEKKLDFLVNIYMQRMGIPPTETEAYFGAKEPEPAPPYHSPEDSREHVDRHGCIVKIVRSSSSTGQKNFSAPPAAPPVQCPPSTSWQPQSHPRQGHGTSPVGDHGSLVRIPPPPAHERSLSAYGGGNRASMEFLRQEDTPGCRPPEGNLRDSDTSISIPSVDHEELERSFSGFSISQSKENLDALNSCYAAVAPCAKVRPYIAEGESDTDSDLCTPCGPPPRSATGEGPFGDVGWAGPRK
Interleukin-17A (Homo sapiens), sequence (Q16552 whole entry): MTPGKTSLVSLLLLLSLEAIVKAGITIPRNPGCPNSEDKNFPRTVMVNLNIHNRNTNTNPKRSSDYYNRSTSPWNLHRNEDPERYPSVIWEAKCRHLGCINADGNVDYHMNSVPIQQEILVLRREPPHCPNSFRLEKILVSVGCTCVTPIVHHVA
T1 sequence (P21554 whole entry): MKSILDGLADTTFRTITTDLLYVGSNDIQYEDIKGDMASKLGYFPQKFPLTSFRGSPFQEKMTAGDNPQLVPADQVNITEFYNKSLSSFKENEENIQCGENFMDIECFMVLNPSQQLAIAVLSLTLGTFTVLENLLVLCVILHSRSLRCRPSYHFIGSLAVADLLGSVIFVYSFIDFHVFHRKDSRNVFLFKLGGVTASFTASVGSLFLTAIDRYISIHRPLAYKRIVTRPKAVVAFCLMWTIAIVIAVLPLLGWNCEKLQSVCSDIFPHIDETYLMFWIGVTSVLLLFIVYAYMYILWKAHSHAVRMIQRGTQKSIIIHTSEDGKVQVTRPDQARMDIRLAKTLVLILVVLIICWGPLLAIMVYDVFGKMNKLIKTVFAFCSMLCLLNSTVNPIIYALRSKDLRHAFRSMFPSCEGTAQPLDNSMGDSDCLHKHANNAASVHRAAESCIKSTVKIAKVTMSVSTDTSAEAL
T4 sequence (P34972 whole entry): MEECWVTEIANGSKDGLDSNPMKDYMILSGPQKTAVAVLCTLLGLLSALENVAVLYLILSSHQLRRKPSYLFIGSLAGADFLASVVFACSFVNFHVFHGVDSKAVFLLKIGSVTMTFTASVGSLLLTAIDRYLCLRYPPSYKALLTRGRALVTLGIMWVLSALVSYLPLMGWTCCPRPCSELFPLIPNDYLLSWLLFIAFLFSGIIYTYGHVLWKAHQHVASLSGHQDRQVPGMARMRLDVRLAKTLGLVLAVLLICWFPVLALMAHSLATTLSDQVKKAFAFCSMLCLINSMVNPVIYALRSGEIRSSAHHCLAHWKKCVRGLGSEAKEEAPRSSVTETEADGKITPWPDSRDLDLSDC
Proprotein convertase subtilisin/kexin type 9 (Homo sapiens), sequence (Q8NBP7 31-152 limits assumed): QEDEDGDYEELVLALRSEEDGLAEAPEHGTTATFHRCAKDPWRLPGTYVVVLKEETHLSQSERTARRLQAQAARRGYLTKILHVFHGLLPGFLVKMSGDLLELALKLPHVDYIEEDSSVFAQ
Proprotein convertase subtilisin/kexin type 9 (Homo sapiens), sequence (Q8NBP7 153-692 limits assumed): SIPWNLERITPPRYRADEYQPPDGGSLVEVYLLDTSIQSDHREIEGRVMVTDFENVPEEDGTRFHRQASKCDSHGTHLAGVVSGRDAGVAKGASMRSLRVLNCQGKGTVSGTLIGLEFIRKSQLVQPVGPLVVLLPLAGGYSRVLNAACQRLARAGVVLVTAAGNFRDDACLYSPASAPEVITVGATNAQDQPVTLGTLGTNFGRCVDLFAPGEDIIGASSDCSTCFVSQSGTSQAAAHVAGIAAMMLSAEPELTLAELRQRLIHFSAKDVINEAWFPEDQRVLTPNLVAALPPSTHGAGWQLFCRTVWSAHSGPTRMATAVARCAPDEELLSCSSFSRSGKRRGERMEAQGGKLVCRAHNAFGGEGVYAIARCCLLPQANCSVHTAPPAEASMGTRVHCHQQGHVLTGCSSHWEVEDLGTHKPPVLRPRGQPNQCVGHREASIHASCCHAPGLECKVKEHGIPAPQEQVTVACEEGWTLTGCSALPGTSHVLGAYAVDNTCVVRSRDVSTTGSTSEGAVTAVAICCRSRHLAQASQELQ

| SMILES | inhibition (Cannabinoid receptor 1 [1]) [%] | inhibition [2] | Activity [3] | Activity [4] | Activity (HEK293 [5]) [%] | Activity [6] | Emax (Cannabinoid receptor 1 [7]) | pKi (Cannabinoid receptor 2 [8]) | inhibition (Cannabinoid receptor 2 [9]) [%] | Activity (Cannabinoid receptor 1 [11]) | inhibition [12] | inhibition [14] | pKi (Cannabinoid receptor 1 [15]) | growth inhibition (GI) (Leishmania donovani) | Activity (HEK293 [16]) [%] | Emax (Cannabinoid receptor 1 [18]) [%] | pEC50 (Cannabinoid receptor 1 [20]) | Activity (Cannabinoid receptor 1 [21]) | Emax (Cannabinoid receptor 2 [23]) [%] | pIC50 (Cannabinoid receptor 2 [24]) | other results |
| --- | --- | --- | --- | --- | --- | --- | --- | --- | --- | --- | --- | --- | --- | --- | --- | --- | --- | --- | --- | --- | --- |
| CCCOc1ccc2c(c1)c(C(=O)c1ccc(OC)cc1)cn2CC1CCOCC1 | > 50 | inactive | inactive | inactive | 127.6 | inactive | inactive | 5.87 | > 50 | inactive | inactive | inactive | 5.34 | inactive | 95 | – | – | – | – | – | Activity (Cannabinoid receptor 2 [10]): inactive; Emax (Cannabinoid receptor 2 [13]): inactive |
| COc1ccc(C(=O)c2cn(CC3CCOCC3)c3ccc(O)cc23)cc1 | > 50 | inactive | inactive | inactive | 109.6 | inactive | – | 6.92 | > 50 | – | inactive | inactive | 5.85 | inactive | 105.5 | 62.2 | 7.20 | Active | – | – | pEC50 (Cannabinoid receptor 2 [17]): 8.36; Emax (Cannabinoid receptor 2 [19]): 65.7%; Activity (Cannabinoid receptor 2 [22]): Active |
| Cc1ccc(Cn2nc(C(=O)N[C@@H]3C(C)(C)[C@@H]4CC[C@@]3(C)C4)cc2-c2ccc(Cl)c(C)c2)cc1 | – | – | – | – | 94.5 | – | inactive | – | – | inactive | – | – | – | – | 99.8 | – | – | – | 212 | – | – |
| CCCOc1cccc2c(C(=O)c3ccc(OC)cc3)cn(CC3CCOCC3)c12 | > 50 | – | – | – | 133.9 | – | inactive | 8.24 | > 50 | inactive | – | – | 6.30 | – | 105.4 | – | – | – | 263 | 7.51 | Activity (Cannabinoid receptor 2 [25]): Active |
| COc1ccc(C(=O)c2cn(CC3CCOCC3)c3c(O)cccc23)cc1 | > 50 | inactive | inactive | inactive | 135.3 | inactive | – | 7.27 | > 50 | – | inactive | inactive | 5.45 | inactive | 104.3 | 64.3 | 6.20 | Active | 190 | 6.57 | Activity (Cannabinoid receptor 2 [25]): Active |
